Results from ChEMBL document CHEMBL4765325, “Discovery of dihydropyrrolidones as novel inhibitors against influenza A virus” (Eur J Med Chem, 2020).

Key:
[1] = test system: Influenza A virus; test: Antiviral activity against Influenza A virus (A/Puerto Rico/8/34(H1N1)) harboring NA H274Y mutant infected in dog MDCK cells assessed as reduction in virus-induced cytopathogenicity incubated for 48 hrs by microscopic analysis; format: functional, organism-based, A/Puerto Rico/8/1934(H1N1)
Outline: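 MDCK cells were infected with each IAV strain at 100TCID₅₀ for 1 h, then washed twice with PBS. They were cultured 48 h in DMEM with two-fold serial compound dilutions and 1 mg/ml TPCK. Antiviral activity was read by an MTT-based method, giving IC₅₀ from triplicate wells as mean SD.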

[2] = Selectivity index, ratio of CC50 for dog MDCK cells to IC50 for antiviral activity against Influenza A virus (A/Puerto Rico/8/34(H1N1)) harboring NA H274Y mutant; format: toxicity; details: read-out: Ratio CC50/IC50
Outline: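 SI = CC50/IC50, both from MTT read-outs in MDCK cells in triplicate. Cytotoxicity: 2 × 10⁴ cells/well, overnight at 37 °C with 5% CO2, then compound at 1.56–400 µM for 48 h, MTT 4 h, DMSO, A570. Antiviral: cells infected 1 h, washed, then cultured 48 h in DMEM with TPCK and two-fold serial compound dilutions.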

Q: With CCOC(=O)C1=C(Nc2ccc(C(F)(F)F)cc2)C(=O)N(c2ccc(C(F)(F)F)cc2)C1c1ccccc1 (configuration not stated) as the compound, how does the IC50 [1] read?
A: The IC50 was 6.48 µM.

Q: And the selectivity ratio [2]?
A: The selectivity ratio was greater than 61.6.
